Experimental findings from ChEMBL document CHEMBL1765085, “Cytotoxic and apoptosis-inducing activities of triterpene acids from Poria cocos” (J Nat Prod, 2011) are described below.

Common to all, as to assay type: functional, cell-based
In one test the test system is SK-BR-3. Kind of test: Cytotoxicity in human SK-BR-3 cells assessed as cell viability after 48 hrs by MTT assay. The note with it: SK-BR-3, 48 h. In outline: (§1)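 Growth conditions: RPMI 1640 for HL60, CRL1579, NIH:OVCAR-3, SK-BR-3, DU145 and PANC-1; D-MEM for A549; MEM for WI-38; all with 10% FBS and antibiotics, 37 °C, 5% CO2. Seeded at 3 × 10^3 cells/well (OVCAR-3 1 × 10^4), then treated 48 h with 10^-4 to 10^-6 M. MTT for 3 h, formazan dissolved in 0.04 M HCl/2-propanol, A570/630. IC50 (50% growth inhibition) from triplicates.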
For orientation: Tetrazolium assays rely on reduction of a dye to a coloured formazan, in cell work by metabolically active cells.

Test [1] in a line: Cytotoxicity in human AZ-521 cells assessed as cell viability after 48 hrs by MTT assay. The note with it: AZ-521, 48 h.
The test system of a further test is OVCAR-3. Kind of test: Cytotoxicity in human OVCAR3 cells assessed as cell viability after 48 hrs by MTT assay. The note with it: OVCAR-3, 48 h. Summed up: as §1
Another test relates to PANC-1. Kind of test: Cytotoxicity in human PANC1 cells assessed as cell viability after 48 hrs by MTT assay. The conditions noted are these: PANC-1, 48 h. In outline:
as §1

In a further test the test system is DU-145. Kind of test: Cytotoxicity in human DU145 cells assessed as cell viability after 48 hrs by MTT assay. The note with it: DU-145, 48 h. In outline:
as §1

Test [2] in a line: Cytotoxicity in human CRL1579 cells assessed as cell viability after 48 hrs by MTT assay. In outline:
as §1

The test system of another test is A549. Description: Cytotoxicity in human A549 cells assessed as cell viability after 48 hrs by MTT assay. The note with it: A549, 48 h. Summed up:
as §1

Another test concerns HL-60. Description: Cytotoxicity in human HL60 cells assessed as cell viability after 48 hrs by MTT assay. The conditions noted are these: HL-60, 48 h. Summed up: as §1

Usually IC50 stands for the concentration needed to halve the response being measured. `C=C(CC[C@@H](CO)[C@H]1CC[C@@]2(C)C3=CC[C@H]4C(C)(C)[C@@H](O)CC[C@]4(C)C3=CC[C@]12C)C(C)C`: the IC50 with SK-BR-3 was 11.7 µM; in test [1] it was 12.5 µM; in the test on OVCAR-3, 6.4 µM; in the test on PANC-1 it was 22.6 µM; with DU-145, more than 100 µM; in test [2], 2.8 µM. Also, the IC50 with A549 was 4 µM; in the test with HL-60, 6.7 µM.
Take `C=C(CC[C@@H](C(=O)OC)[C@H]1CC[C@@]2(C)C3=CC[C@H]4C(C)(C)C(=O)CC[C@]4(C)C3=CC[C@]12C)C(C)C`: the IC50 was 27.5 µM in the test on SK-BR-3; 53.4 µM in test [1]; more than 100 µM in the test on OVCAR-3; more than 100 µM with PANC-1; more than 100 µM with DU-145; 20.9 µM in test [2]. Further, the IC50 with A549 amounted to 96.5 µM; in the test on HL-60, 23.5 µM.
For `C=C(C)[C@@H]1CCC2=C(CC[C@]3(C)[C@@H]([C@H](CO)CCC=C(C)C)[C@H](O)C[C@@]23C)[C@@]1(C)CCCO` [PORICOTRIOL G], the IC50 in the test on SK-BR-3 was 13 µM; in test [1] it was 13.4 µM; in the test with OVCAR-3 it was 43.5 µM; in the test on PANC-1, 17.9 µM; in the test with DU-145, more than 100 µM; in test [2], 11.6 µM. Also, the IC50 is 11 µM in the test with A549 and 7.5 µM with HL-60.
As for `C=C(CC[C@@H](C(=O)OC)[C@H]1[C@H](O)C[C@@]2(C)C3=CC[C@H]4C(C)(C)[C@H](O)CC[C@]4(C)C3=CC[C@]12C)C(C)(C)O`, the IC50 in the test on SK-BR-3 stood at 27.5 µM; in test [1], 14.4 µM; in the test with OVCAR-3, 67.5 µM; in the test with PANC-1 it was 71.3 µM; in the test on DU-145, 28.9 µM; in test [2], 76.5 µM. In addition, the values for the half-inhibitory concentration (IC50) with A549 and with HL-60 were 41.4 µM and 6.9 µM, respectively.
With `C=C(CC[C@@H](C(=O)O)[C@H]1[C@H](O)C[C@@]2(C)C3=CC[C@@H](C(=C)C)[C@](C)(CCC(=O)O)C3=CC[C@]12C)C(C)C` [PORICOIC ACID A], the IC50 (with SK-BR-3; in test [1]; in the test on OVCAR-3; in the test on PANC-1; in the test on DU-145; in the test on A549) was more than 100 µM each time.
Regarding `C=C(CCC(C(=O)O)[C@H]1CC[C@@]2(C)C3=CC[C@H]4C(C)(C)C(=O)CC[C@]4(C)C3=CC[C@]12C)C(C)C` (stereo not given in full) [DEHYDROEBURICONIC ACID], the IC50 with SK-BR-3 is 12.2 µM; in test [1] it was more than 100 µM; in the test with OVCAR-3, 37.7 µM; with PANC-1 it was 5.5 µM; in the test on DU-145, more than 100 µM; in test [2] it was 89.7 µM. Also, the results for the IC50 with A549 and with HL-60 were 10 µM and 29.2 µM, respectively.
For the compound `C=C(CC[C@@H](C(=O)OC)[C@H]1[C@H](O)C[C@@]2(C)C3=CC[C@@H](C(=C)C)[C@](C)(CCC(=O)OC)C3=CC[C@]12C)C(C)C` [DIMETHYL PORICOATE A], the IC50 with SK-BR-3 was 32.2 µM; in test [1], 32.1 µM; in the test with OVCAR-3 it was 91.8 µM; in the test on PANC-1, more than 100 µM; with DU-145, more than 100 µM; in test [2], more than 100 µM. For the same compound, the half-maximal inhibitory concentration (IC50) amounted to 79.6 µM in the test with A549 and 18.2 µM in the test with HL-60.
For `C=C(CC[C@@H](C(=O)O)[C@H]1[C@H](O)C[C@@]2(C)C3=CC[C@H]4C(C)(C)[C@H](O)CC[C@]4(C)C3=CC[C@]12C)C(C)(C)O`, the IC50 with SK-BR-3 is 62.3 µM; in test [1], 51.5 µM; in the test with OVCAR-3 it was 9.5 µM; in the test on PANC-1 it was 67.4 µM; in the test on DU-145 it was more than 100 µM; with A549 it was 4 µM.
For the compound `C=C(CC[C@@H](C(=O)OC)[C@H]1[C@H](O)C[C@@]2(C)C3=C(CC[C@]12C)[C@@](C)(CCC(=O)OC)[C@H](C(=C)C)CC3)C(C)C` [DIMETHYL PORICOATE H], the IC50 came to 15.9 µM in the test on SK-BR-3; 14.6 µM in test [1]; 49.5 µM in the test with OVCAR-3; 44.9 µM with PANC-1; 28.9 µM in the test with DU-145; 97.6 µM in test [2]. The IC50 amounted to 13.5 µM with A549 and 3.6 µM in the test on HL-60.
On to `C=C(CC[C@@H](CO)[C@H]1[C@H](O)C[C@@]2(C)C3=CC[C@H]4C(C)(C)[C@H](O)CC[C@]4(C)C3=CC[C@]12C)C(C)(C)O`, for which the IC50 was more than 100 µM in the test with SK-BR-3; more than 100 µM in test [1]; more than 100 µM with OVCAR-3; more than 100 µM with PANC-1; more than 100 µM in the test on DU-145; 14 µM in test [2]. For the same compound, the figures for the IC50 in the test with A549 and with HL-60 were more than 100 µM and 2.5 µM, respectively.
Turning to `C=C(C)[C@@H]1CCC2=C(CC[C@]3(C)[C@@H]([C@@H](CCC=C(C)C)C(=O)OC)[C@H](O)C[C@@]23C)[C@@]1(C)CCC(=O)OC` [DIMETHYL PORICOATE G], the IC50 in the test on SK-BR-3 is 4.3 µM; in test [1], 34.5 µM; with OVCAR-3 it was 26.3 µM; with PANC-1, more than 100 µM; with DU-145, more than 100 µM; in test [2], 42.4 µM. Further, the IC50 in the test with A549 is 66 µM; in the test with HL-60, 8.8 µM.
In the case of `C=C(CC[C@@H](C(=O)O)[C@H]1CC[C@@]2(C)C3=CC[C@@H](C(=C)C)[C@](C)(CCC(=O)O)C3=CC[C@]12C)C(C)C` [PORICOIC ACID C], the IC50 was 23.9 µM in the test on SK-BR-3; 45.9 µM in test [1]; 53.1 µM with OVCAR-3; 68.9 µM in the test with PANC-1; 14.5 µM in the test with DU-145; more than 100 µM in test [2]. The values for the IC50 with A549 and in the test on HL-60 were 27 µM and 25.9 µM, respectively.
Turning to `C=C(CC[C@@H](C(=O)O)[C@H]1[C@H](O)C[C@@]2(C)C3=C(CC[C@]12C)[C@@](C)(CCC(=O)O)[C@H](C(=C)C)CC3)C(C)C` [PORICOIC ACID H], the IC50 (in the test with SK-BR-3; in test [1]; in the test on OVCAR-3; with PANC-1; in the test on DU-145; in the test with A549) was more than 100 µM throughout.
As to `C=C(CC[C@@H](CO)[C@H]1[C@H](O)C[C@@]2(C)C3=C(CC[C@]12C)[C@@](C)(CCCO)[C@H](C(=C)C)CC3)C(C)C`, the half-inhibitory concentration (IC50) was 51.3 µM in the test on SK-BR-3; more than 100 µM in test [1]; more than 100 µM with OVCAR-3; more than 100 µM in the test on PANC-1; more than 100 µM with DU-145; 9.9 µM in test [2]. Also, the 50% inhibitory concentration (IC50) in the test with A549 amounted to 41.2 µM; with HL-60, 2.9 µM.
For `O=c1[nH]cc(F)c(=O)[nH]1` [FLUOROURACIL], the IC50 with SK-BR-3 is more than 100 µM; in test [1], more than 100 µM; in the test with OVCAR-3, more than 100 µM; with PANC-1, 54.1 µM; in the test on DU-145, more than 100 µM; in test [2], more than 100 µM. For the same compound, the IC50 in the test on HL-60 is 9.5 µM.
Consider `C=C(C)[C@@H]1CCC2=C(CC[C@]3(C)[C@@H]([C@@H](CCC=C(C)C)C(=O)O)[C@H](O)C[C@@]23C)[C@@]1(C)CCC(=O)O` [PORICOIC ACID G], for which the IC50 (in the test with SK-BR-3; in test [1]; in the test on OVCAR-3; in the test with PANC-1; in the test with DU-145; in the test with A549) was more than 100 µM in each case.
As for `C=C(CC[C@@H](CO)[C@H]1CC[C@@]2(C)C3=CC[C@@H](C(=C)C)[C@](C)(CCCO)C3=CC[C@]12C)C(C)C` [PORICOTRIOL C], the IC50 in the test with SK-BR-3 turned out to be 11 µM; in test [1] it was 13.3 µM; in the test with OVCAR-3, 70.3 µM; with PANC-1, 91.3 µM; in the test with DU-145 it was 20.3 µM; in test [2] it was 76.4 µM. Moreover, the 50% inhibitory concentration (IC50) stood at 80 µM with A549 and 12.3 µM in the test on HL-60.
For the compound `C=C(CC[C@@H](C(=O)OC)[C@H]1CC[C@@]2(C)C3=CC[C@@H](C(=C)C)[C@](C)(CCC(=O)OC)C3=CC[C@]12C)C(C)C` [DIMETHYL PORICOATE C], the IC50 was 23.9 µM in the test with SK-BR-3; 19.8 µM in test [1]; 23.6 µM in the test on OVCAR-3; more than 100 µM in the test on PANC-1; more than 100 µM in the test with DU-145; 27.8 µM in test [2]. Further, the IC50 came to 83.8 µM with A549 and 2.4 µM with HL-60.
